Assay results taken from ChEMBL document CHEMBL3525967, “In vitro glucuronidation of the antibacterial triclocarban and its oxidative metabolites” (Drug Metab Dispos, 2012).

Legend:
[1] = (§1) Drug metabolism in Sprague-Dawley rat liver microsomes after 30 mins by LC-ESI-MS analysis; assay type: ADME; settings: Sprague-Dawley, liver microsomes
Procedure, shortened: (§2)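 2'-OH-TCC at 0.2, 0.5, 1, 2, 3, 5, 10 and 50 µM incubated with liver microsomes (alamethicin, MgCl2, saccharolactone, UDPGA; 37 °C), sampled at 5, 10, 15 and 30 min. Samples ≥5 µM diluted 1:9 in ACN; LC-ESI-MS. KM and vmax fitted from rate vs concentration; intrinsic clearance derived from these; mean and SD of three.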

[2] = test system: Liver microsome; assay: as §1; assay type: ADME; settings: microsomes, 0.5 h; procedure, shortened: as §2
[3] = (§3) Drug metabolism in human liver microsomes after 30 mins by LC-ESI-MS analysis; assay type: ADME; settings: liver microsomes; procedure, shortened: as §2
[4] = test system: Liver microsome; assay: as §3; assay type: ADME; settings: microsomes, 0.5 h; procedure, shortened: as §2
[5] = target: T1, UDP-glucuronosyltransferase 1A4 (Homo sapiens, UniProt P22310); assay: Drug metabolism assessed as human UGT1A4-mediated N-glucuronide-triclocarban formation expressed in baculovirus infected insect sf9 cells incubated for 5 mins prior to UDPGA addition measured after 5 to 30 mins by LC-UV analysis; assay type: ADME
T1 sequence (P22310 whole entry): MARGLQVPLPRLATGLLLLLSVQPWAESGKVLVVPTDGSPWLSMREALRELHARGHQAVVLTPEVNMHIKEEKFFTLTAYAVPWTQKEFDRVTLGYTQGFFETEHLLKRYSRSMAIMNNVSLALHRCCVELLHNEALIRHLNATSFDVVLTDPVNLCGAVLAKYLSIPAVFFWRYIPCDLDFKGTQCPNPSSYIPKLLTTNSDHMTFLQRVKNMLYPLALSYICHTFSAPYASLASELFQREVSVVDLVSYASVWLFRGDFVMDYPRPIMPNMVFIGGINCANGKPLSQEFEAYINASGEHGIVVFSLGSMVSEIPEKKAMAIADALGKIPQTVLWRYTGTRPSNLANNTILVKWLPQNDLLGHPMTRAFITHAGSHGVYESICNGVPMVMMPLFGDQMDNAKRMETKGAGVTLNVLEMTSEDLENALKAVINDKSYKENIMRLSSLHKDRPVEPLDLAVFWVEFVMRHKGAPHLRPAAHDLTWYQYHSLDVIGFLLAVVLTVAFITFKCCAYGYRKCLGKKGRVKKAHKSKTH
Procedure, shortened: (§4)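 Microsomes or UGT Supersomes (5 µg protein) were held 15 min on ice with alamethicin in 100 mM potassium phosphate pH 7.4. TCC was added at 10 µM (2% DMSO) with 10 mM MgCl2 and 10 mM saccharolactone, pre-warmed 5 min at 37 °C, then started with UDPGA. Samples at 5, 10, 15 and 30 min were quenched in ACN. Product was read by LC-UV at 265 nm; rate came from regression over time, three incubations.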

[6] = target: T2, UDP-glucuronosyltransferase 2B7 (Homo sapiens, UniProt P16662); assay: Drug metabolism assessed as human UGT2B7-mediated N-glucuronide-triclocarban formation expressed in baculovirus infected insect sf9 cells incubated for 5 mins prior to UDPGA addition measured after 5 to 30 mins by LC-UV analysis; assay type: ADME; procedure, shortened: as §4
T2 sequence (P16662 whole entry): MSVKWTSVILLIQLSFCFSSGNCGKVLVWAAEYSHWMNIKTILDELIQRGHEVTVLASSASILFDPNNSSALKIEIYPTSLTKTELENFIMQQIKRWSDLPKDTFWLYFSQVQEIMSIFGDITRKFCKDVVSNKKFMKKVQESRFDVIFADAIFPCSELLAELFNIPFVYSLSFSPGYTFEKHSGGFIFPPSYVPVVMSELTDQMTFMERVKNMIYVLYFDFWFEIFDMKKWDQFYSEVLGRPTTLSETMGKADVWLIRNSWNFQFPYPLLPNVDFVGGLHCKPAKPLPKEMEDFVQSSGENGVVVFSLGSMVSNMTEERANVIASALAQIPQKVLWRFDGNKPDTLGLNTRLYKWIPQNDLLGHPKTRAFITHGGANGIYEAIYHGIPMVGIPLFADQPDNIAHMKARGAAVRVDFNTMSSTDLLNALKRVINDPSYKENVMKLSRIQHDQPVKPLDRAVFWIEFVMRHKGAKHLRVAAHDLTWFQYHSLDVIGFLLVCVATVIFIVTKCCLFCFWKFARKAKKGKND

[7] = target: T3, UDP-glucuronosyltransferase 2B17 (Homo sapiens, UniProt O75795); assay: Drug metabolism assessed as human UGT2B17-mediated N-glucuronide-triclocarban formation expressed in baculovirus infected insect sf9 cells incubated for 5 mins prior to UDPGA addition measured after 5 to 30 mins by LC-UV analysis; assay type: ADME; procedure, shortened: as §4
T3 sequence (O75795 whole entry): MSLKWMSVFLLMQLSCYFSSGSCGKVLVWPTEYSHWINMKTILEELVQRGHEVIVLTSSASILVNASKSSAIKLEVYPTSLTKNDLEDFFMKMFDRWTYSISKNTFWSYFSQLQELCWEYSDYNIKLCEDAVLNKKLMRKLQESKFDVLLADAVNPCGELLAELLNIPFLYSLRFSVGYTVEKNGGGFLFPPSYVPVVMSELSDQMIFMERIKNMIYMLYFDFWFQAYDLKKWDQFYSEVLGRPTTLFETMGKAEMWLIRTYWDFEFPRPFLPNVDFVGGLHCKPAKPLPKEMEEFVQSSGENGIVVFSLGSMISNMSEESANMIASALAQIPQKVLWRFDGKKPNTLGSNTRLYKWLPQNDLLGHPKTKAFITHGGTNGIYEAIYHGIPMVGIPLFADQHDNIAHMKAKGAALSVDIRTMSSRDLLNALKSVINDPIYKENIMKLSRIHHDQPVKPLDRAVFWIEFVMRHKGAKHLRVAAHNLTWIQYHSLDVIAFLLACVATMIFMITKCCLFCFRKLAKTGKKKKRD

[8] = Drug metabolism in cynomolgus monkey liver microsomes assessed as N'-glucuronide-triclocarban formation incubated for 5 mins prior to UDPGA addition measured after 5 to 30 mins by LC-UV analysis; assay type: ADME, Macaca fascicularis; procedure, shortened: as §4
[9] = Drug excretion in Swiss webster mouse urine assessed as N'-glucuronide-triclocarban formation at 5 mg/kg, po by LC-MS analysis; assay type: ADME, organism-based; design: dose 5 mg/kg, route oral; settings: in vivo
Procedure, shortened: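 Mice were housed two per metabolic cage, with blank urine collected over the 24 h before dosing. TCC was given by oral gavage as a 1 mg/mL solution in 20/80 DMSO/PEG400 (v/v) at 5 mg/kg. Urine was collected at 0-24 h and 24-48 h and analysed by online LC-MS. Values are the mean of two independent experiments.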

[10] = test system: Liver microsome; assay: Drug metabolism in human liver microsomes assessed as N-glucuronide-triclocarban formation incubated for 5 mins prior to UDPGA addition measured after 30 mins by LC-UV-ESI-MS/MS analysis; assay type: ADME; settings: 0.5 h
Procedure, shortened: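 Pooled human kidney or liver microsomes (liver: 25 mixed-gender donors), 5 µg protein, in 200 µL 100 mM potassium phosphate pH 7.4. Alamethicin pre-treated on ice 15 min. Final 10 µM TCC (2% DMSO), with 10 mM MgCl2 and 10 mM saccharolactone, preincubated 5 min at 37 °C. Started with UDPGA (20 mM stock). Sampled at 5, 10, 15 and 30 min into ACN containing 1 µM DCC internal standard.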

Compound	Km at 0.5 h [1] [µM]	Vmax [2] [nmol/min/mg]	Km at 0.5 h [3] [µM]	Vmax [4] [nmol/min/mg]	Drug metabolism [5]	Drug metabolism [6]	Drug metabolism [7]	Drug metabolism [8]	Drug excretion [9]	Drug metabolism [10]
O=C(Nc1ccc(Cl)c(Cl)c1)Nc1ccc(Cl)cc1O	3.29	9.42	3.08	5.37						
O=C(Nc1ccc(Cl)cc1)Nc1ccc(Cl)c(Cl)c1 [TRICLOCARBAN]					metabolite_not_detected	metabolite_not_detected	metabolite_not_detected	metabolite_not_detected	metabolite_detected	metabolite_detected
